The subject of experiment [1] is MM1.S. Nature of the experiment: Upregulation of IFN in human MM1.S cells assessed as increase in IFIT1 gene at 1 uM for 6 days by qRT-PCR analysis. Type of experiment: functional, cell-based. Particulars: time 6.0 day.
In experiment [2] the test system is MM1.S. Nature of the experiment: Induction of apoptosis in human MM1.S cells assessed as late apoptotic cells at 1 uM for 3 days by annexin-V based propidium iodide staining based flow cytometric analysis (reference value: 0.15%). Type of experiment: functional. Particulars: time 3 day.
Experiment [3] concerns RPMI-8226. Nature of the experiment: Upregulation of IFN in human RPMI-8226 cells assessed as increase in IFITM1 gene at 1 uM for 6 days by qRT-PCR analysis. The following applies: time 6.0 day.
Experiment [4] has as its system MM1.S. Description: Induction of apoptosis in human MM1.S cells assessed as early apoptotic cells at 1 uM for 6 days by annexin-V based propidium iodide staining based flow cytometric analysis (reference value: 7.39%). The format is functional. The following applies: time 6 day.
For experiment [5], the system named is RPMI-8226. Description: Upregulation of POPDC2 gene in human RPMI-8226 cells at 1 uM for 6 days by. Particulars: time 6.0 day. Type of experiment: functional, cell-based.
The test system of experiment [6] is KMS-12-PE. Nature of the experiment: Antiproliferative activity against human KMS-12-PE cells treated upto 14 days with replacement of fresh medium containing drug every 3 to 4 days by cell counting kit-8 method. Type of experiment: functional, cell-based. Particulars: time <= 14.0 day. In outline: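 Screen of histone methylation modifier inhibitors in 6-well plates at 3 × 10^4 to 1 × 10^5 cells/well. Drug at 1 μM or DMSO for up to 14 days, with medium and drug refreshed every 3-4 days. CCK-8 read on days 3-4 and 11-14. Values normalized to DMSO; mean of 5 replications ± SEM; unpaired two-sided t-test.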

The test system of experiment [7] is MM1.S. Nature of the experiment: Upregulation of FNBP1L gene in human MM1.S cells at 1 uM for 6 days by. The format is functional, cell-based. Particulars: time 6.0 day. In outline:
(§1)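 Human myeloma lines RPMI-8226 and MM.1S exposed to 1 μM DOT1L inhibitor, or DMSO, for 6 days. Whole-genome expression profiled on gene expression microarray.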

In another experiment the test system is KMS-11. Nature of the experiment: Upregulation of DOT1L in human KMS-11 cells by qRT-PCR analysis. The format is functional, cell-based. The essentials: (§2)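 Basal DOT1L transcript in untreated myeloma cell lines measured by qRT-PCR, normalized to ACTB; mean of 3 replicates with SEM.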
In experiment [8] the test system is RPMI-8226. Description: Upregulation of AIF1 gene in human RPMI-8226 cells at 1 uM for 6 days by. Type of experiment: functional, cell-based. The following applies: time 6.0 day.
In experiment [9] the test system is MM1.S. Nature of the experiment: Upregulation of PARP8 gene in human MM1.S cells at 1 uM for 6 days by. Type of experiment: functional, cell-based. The following applies: time 6.0 day.
Experiment [10] concerns MM1.S. Nature of the experiment: Upregulation of SOAT2 gene in human MM1.S cells at 1 uM for 6 days by. Type of experiment: functional, cell-based. The following applies: time 6.0 day.
The test system of experiment [11] is RPMI-8226. Description: Upregulation of ANTXR2 gene in human RPMI-8226 cells at 1 uM for 6 days by. Type of experiment: functional, cell-based. Particulars: time 6.0 day.
The subject of experiment [12] is MM1.S. Nature of the experiment: Upregulation of MYOF gene in human MM1.S cells at 1 uM for 6 days by. The format is functional, cell-based. Particulars: time 6.0 day.
The test system of experiment [13] is RPMI-8226. Description: Upregulation of CCL2 gene in human RPMI-8226 cells at 1 uM for 6 days by. The format is functional, cell-based. The following applies: time 6.0 day.
The test system of experiment [14] is MM1.S. Description: Upregulation of GPD2 gene in human MM1.S cells at 1 uM for 6 days by. The following applies: time 6.0 day. The format is functional, cell-based. The essentials: as §1
Experiment [15] deals with MM1.S. Description: Upregulation of CCL2 gene in human MM1.S cells at 1 uM for 6 days by. Type of experiment: functional, cell-based. The following applies: time 6.0 day.
Experiment [16] deals with MM1.S. Description: Upregulation of APH1B gene in human MM1.S cells at 1 uM for 6 days by. Type of experiment: functional, cell-based. Particulars: time 6.0 day.
The subject of experiment [17] is RPMI-8226. Description: Upregulation of ANXA2R gene in human RPMI-8226 cells at 1 uM for 6 days by. Type of experiment: functional, cell-based. The following applies: time 6.0 day.
The subject of experiment [18] is MM1.S. Nature of the experiment: Upregulation of HLA-DMB gene in human MM1.S cells at 1 uM for 6 days by. The format is functional, cell-based. The following applies: time 6.0 day. In outline:
as §1

Experiment [19] relates to RPMI-8226. Description: Upregulation of DDIT4L gene in human RPMI-8226 cells at 1 uM for 6 days by. The format is functional, cell-based. The following applies: time 6.0 day. In outline: as §1
Experiment [20] concerns MM1.S. Nature of the experiment: Upregulation of CXCL9 gene in human MM1.S cells at 1 uM for 6 days by. Type of experiment: functional, cell-based. The following applies: time 6.0 day. In outline: as §1
Experiment [21] has as its system RPMI-8226. Nature of the experiment: Upregulation of SERPINB1 gene in human RPMI-8226 cells at 1 uM for 6 days by. The format is functional, cell-based. Particulars: time 6.0 day.
In experiment [22] the test system is RPMI-8226. Description: Upregulation of SAP30L gene in human RPMI-8226 cells at 1 uM for 6 days by. Type of experiment: functional, cell-based. Particulars: time 6.0 day.
Experiment [23] has as its system MM1.S. Description: Upregulation of IFN in human MM1.S cells assessed as increase in IFI44 gene at 1 uM for 6 days by qRT-PCR analysis. Particulars: time 6.0 day. Type of experiment: functional, cell-based.
Experiment [24] concerns MM1.S. Nature of the experiment: Upregulation of XKR3 gene in human MM1.S cells at 1 uM for 6 days by. The format is functional, cell-based. Particulars: time 6.0 day.
The test system of experiment [25] is MM1.S. Nature of the experiment: Upregulation of BCL6 gene in human MM1.S cells at 1 uM for 6 days by. The format is functional, cell-based. Particulars: time 6.0 day.
Experiment [26] has as its system MM1.S. Nature of the experiment: Upregulation of AMY1C gene in human MM1.S cells at 1 uM for 6 days by. The format is functional, cell-based. The following applies: time 6.0 day.
For experiment [27], the system named is RPMI-8226. Description: Upregulation of ISG15 gene in human RPMI-8226 cells at 1 uM for 6 days by. The format is functional, cell-based. The following applies: time 6.0 day.
The test system of experiment [28] is MM1.S. Nature of the experiment: Upregulation of MILR1 gene in human MM1.S cells at 1 uM for 6 days by. The format is functional, cell-based. The following applies: time 6.0 day.
Experiment [29] has as its system RPMI-8226. Description: Upregulation of IL13RA1 gene in human RPMI-8226 cells at 1 uM for 6 days by. Type of experiment: functional, cell-based. Particulars: time 6.0 day.
For experiment [30], the system named is RPMI-8226. Nature of the experiment: Upregulation of COL16A1 gene in human RPMI-8226 cells at 1 uM for 6 days by. The format is functional, cell-based. Particulars: time 6.0 day. The essentials:
as §1

Experiment [31] has as its system MM1.S. Description: Upregulation of CAPG gene in human MM1.S cells at 1 uM for 6 days by. The following applies: time 6.0 day. The format is functional, cell-based.
For experiment [32], the system named is RPMI-8226. Nature of the experiment: Upregulation of CXCL12 gene in human RPMI-8226 cells at 1 uM for 6 days by. Type of experiment: functional, cell-based. The following applies: time 6.0 day. The essentials: as §1
Experiment [33] deals with MM1.S. Description: Upregulation of CHRNA6 gene in human MM1.S cells at 1 uM for 6 days by. Particulars: time 6.0 day. The format is functional, cell-based.
Experiment [34] relates to RPMI-8226. Nature of the experiment: Upregulation of HLA-DRA gene in human RPMI-8226 cells at 1 uM for 6 days by. Type of experiment: functional, cell-based. Particulars: time 6.0 day.
Experiment [35] concerns RPMI-8226. Description: Upregulation of CCDC74B gene in human RPMI-8226 cells at 1 uM for 6 days by. Particulars: time 6.0 day. Type of experiment: functional, cell-based.
Experiment [36] concerns RPMI-8226. Description: Upregulation of CAPN2 gene in human RPMI-8226 cells at 1 uM for 6 days by. Type of experiment: functional, cell-based. The following applies: time 6.0 day.
Experiment [37] deals with RPMI-8226. Nature of the experiment: Upregulation of MYO1F gene in human RPMI-8226 cells at 1 uM for 6 days by. The format is functional, cell-based. The following applies: time 6.0 day.
In experiment [38] the test system is MM1.S. Nature of the experiment: Upregulation of CCR5 gene in human MM1.S cells at 1 uM for 6 days by. The following applies: time 6.0 day. The format is functional, cell-based.
The test system of experiment [39] is RPMI-8226. Nature of the experiment: Upregulation of IFITM1 gene in human RPMI-8226 cells at 1 uM for 6 days by. The format is functional, cell-based. Particulars: time 6.0 day.
Experiment [40] relates to RPMI-8226. Nature of the experiment: Upregulation of GLYATL1 gene in human RPMI-8226 cells at 1 uM for 6 days by. Type of experiment: functional, cell-based. Particulars: time 6.0 day. In outline: as §1
Experiment [41] relates to RPMI-8226. Description: Upregulation of APOL4 gene in human RPMI-8226 cells at 1 uM for 6 days by. Type of experiment: functional, cell-based. The following applies: time 6.0 day.
Experiment [42] has as its system RPMI-8226. Nature of the experiment: Upregulation of RAPGEF2 gene in human RPMI-8226 cells at 1 uM for 6 days by. Particulars: time 6.0 day. The format is functional, cell-based.
Experiment [43] concerns MM1.S. Nature of the experiment: Upregulation of PRDM8 gene in human MM1.S cells at 1 uM for 6 days by. The format is functional, cell-based. The following applies: time 6.0 day.
Experiment [44] has as its system KMS-12-PE. Description: Upregulation of DOT1L in human KMS-12-PE cells by qRT-PCR analysis. The format is functional, cell-based. The essentials: as §2

The source made the active and inactive calls. The rule behind the calls is not given here.

Take `CC(C)N(C[C@H]1O[C@@H](n2cnc3c(N)ncnc32)[C@H](O)[C@@H]1O)[C@H]1C[C@@H](CCc2nc3cc(C(C)(C)C)ccc3[nH]2)C1` [PINOMETOSTAT]: the result in the experiment with MM1.S [1] and with RPMI-8226 [3] was Active. Also, the Activity in the experiment on MM1.S [2] was 0.083%; in the experiment on MM1.S [4], 16.9%.

Regarding `CC(C)N(CCCNC(=O)Nc1ccc(C(C)(C)C)cc1)C[C@H]1O[C@@H](n2cc(Br)c3c(N)ncnc32)[C@H](O)[C@@H]1O`, the result in the experiment with RPMI-8226 [5], in the experiment on MM1.S [7], with KMS-11, in the experiment on RPMI-8226 [8], with MM1.S [9] and in the experiment with MM1.S [10] was Active. Besides, the outcome in the experiment on RPMI-8226 [11], in the experiment on MM1.S [12], in the experiment with RPMI-8226 [13], in the experiment on MM1.S [14], in the experiment on MM1.S [15] and in the experiment on MM1.S [16] was Active. For the same compound, the outcome in the experiment on RPMI-8226 [17], in the experiment on MM1.S [18], in the experiment with RPMI-8226 [19], with MM1.S [20], in the experiment on RPMI-8226 [21] and with RPMI-8226 [22] was Active. Besides, the result in the experiment on MM1.S [23], in the experiment on MM1.S [24], with MM1.S [25], in the experiment on MM1.S [26], with RPMI-8226 [27] and with MM1.S [28] was Active. The outcome in the experiment on RPMI-8226 [29], in the experiment with RPMI-8226 [30], in the experiment on MM1.S [31], with RPMI-8226 [32], with MM1.S [33] and in the experiment with RPMI-8226 [34] was Active. Also, the result in the experiment on RPMI-8226 [35], in the experiment on RPMI-8226 [36], in the experiment with RPMI-8226 [37], in the experiment with MM1.S [38], with RPMI-8226 [39] and in the experiment on RPMI-8226 [40] was Active. Also, the result in the experiment on RPMI-8226 [41], with RPMI-8226 [42], with MM1.S [43] and in the experiment with KMS-12-PE [44] was Active. For the same compound, the outcome with KMS-12-PE [6] was inactive.
